Results as given in ChEMBL document CHEMBL5236549, “Discovery of 2-Sulfinyl-Diazabicyclooctane Derivatives, Potential Oral β-Lactamase Inhibitors for Infections Caused by Serine β-Lactamase-Producing Enterobacterales” (J Med Chem, 2021).

Legend:
[1] = Inhibition of bacterial beta-lactamase CMY-2 using nitrocefin as substrate incubated for 20 mins; design: species or system Bacteria
Method in brief: (§1)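 Nitrocefin hydrolysis read by absorbance. Enzyme titrated to give about 0.2 absorbance change over the no-enzyme control. Enzyme added to nitrocefin (final 50 μg/mL) plus inhibitor, no preincubation, read after 20 min at 35 °C. IC50 is 50% reduction of hydrolysis. N = 1.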

[2] = Total clearance in rat by LC-MS/MS analysis; type: ADME; details: in vivo
[3] = Stability in rat serum assessed as compound remaining at 5 micromol/L incubated for 30 mins by LC-MS/MS analysis; type: ADME, cell-free; details: dose 5 µmol/L, read-out: Stability
Method in brief: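 Pooled rat serum incubated with 5 μmol/L compound for 30 min at 37 °C, in duplicate; aliquot mixed with methanol, centrifuged, supernatant analysed by LC/MS/MS for % remaining.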

[4] = Inhibition of bacterial beta-lactamase OXA-48 using nitrocefin as substrate incubated for 20 mins; design: species or system Bacteria; method in brief: as §1
Escherichia coli [5] = experiment: Antibacterial activity against Escherichia coli ATCC SR34100 assessed as reduction in bacterial growth by measuring minimum […] concentration incubated for 16 to 24 hrs by CLSI based two-fold serial dilution method; type: functional; details: time 16-24 hrs
Method in brief: (§2)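 MPC₁ by broth microdilution: twofold serial dilutions of inhibitor in cation-adjusted Mueller Hinton broth containing ceftibuten at 1 μg/mL. Inoculum about 5 × 10⁴ cfu/well final, set from OD625. Incubation at 35 °C for 16−20 h. […] N = 1.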

Klebsiella pneumoniae [6] = experiment: Antibacterial activity against Klebsiella pneumoniae ATCC SR201218 assessed as reduction in bacterial growth by measuring minimum […] concentration incubated for 16 to 24 hrs by CLSI based two-fold serial dilution method; type: functional; details: time 16-24 hrs; method in brief: as §2
Enterobacter cloacae [7] = experiment: Antibacterial activity against Enterobacter cloacae SR200030 assessed as inhibition of bacterial growth incubated for 16 to 24 hrs by CLSI based two-fold serial dilution method; type: functional; details: time 16-24 hrs
Method in brief: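 CLSI broth microdilution in cation-adjusted Mueller Hinton broth, twofold serial dilutions, about 5 × 10⁴ cfu/well from OD625, 35 °C for 16−20 h. MIC is the lowest concentration with no visible growth.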

Enterobacter cloacae [8] = experiment: Antibacterial activity against Enterobacter cloacae SR200030 assessed as reduction in bacterial growth by measuring minimum […] concentration incubated for 16 to 24 hrs by CLSI based two-fold serial dilution method; type: functional; details: time 16-24 hrs
Method in brief: (§3)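 Inhibitor twofold serially diluted in cation-adjusted Mueller Hinton broth containing ceftibuten 1 μg/mL. About 5 × 10⁴ cfu/well, 35 °C for 16−20 h. […] N = 1.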

Klebsiella pneumoniae [9] = experiment: Antibacterial activity against Klebsiella pneumoniae SR100758 assessed as reduction in bacterial growth by measuring minimum […] concentration incubated for 16 to 24 hrs by CLSI based two-fold serial dilution method; type: functional; details: time 16-24 hrs; method in brief: as §3
[10] = AUC in mouse at 10 mg/kg,iv by LC/MS/MS analysis; type: ADME, organism-based; design: dose 10 mg/kg, route iv; details: in vivo
Method in brief: (§4)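 Plasma of the parent acid measured by LC/MS/MS (methanol precipitation, positive ESI, external standard); oral values follow prodrug dosing (rat fed, dog and monkey fasted). AUC from 0 h to last time point by linear trapezoid; F from oral AUC versus iv AUC of the parent. N = 2 (rat, dog), N = 3 (monkey, mouse).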

[11] = Half life in mouse at 10 mg/kg,iv by LC/MS/MS analysis; type: ADME, organism-based; details: in vivo
Method in brief: (§5)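 After iv dosing, T1/2 taken as ln 2/kel, with kel from the slope of the log concentration–time profile. Plasma levels measured by LC/MS/MS with an external standard.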

[12] = Total clearance in mouse at 10 mg/kg,iv by LC/MS/MS analysis; type: ADME, organism-based; details: in vivo
Method in brief: (§6)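 Intravenous dosing (mouse 10, rat 1, dog 5, monkey 5 mg/kg); plasma quantified by LC/MS/MS after methanol precipitation with external standard; AUC by linear trapezoidal approximation; CLtot = dose/AUC.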

[13] = AUC in rat at 1 mg/kg,iv by LC/MS/MS analysis; type: ADME, organism-based; design: dose 1 mg/kg, route iv; details: in vivo; method in brief: as §4
[14] = Half life in rat at 1 mg/kg,iv by LC/MS/MS analysis; type: ADME, organism-based; details: in vivo; method in brief: as §5
[15] = Total clearance in rat at 1 mg/kg,iv by LC/MS/MS analysis; type: ADME, organism-based; details: in vivo; method in brief: as §6
[16] = AUC in dog at 5 mg/kg,iv by LC/MS/MS analysis; type: ADME, organism-based, Canis lupus familiaris; design: dose 5 mg/kg, route iv; details: in vivo; method in brief: as §4
[17] = Total clearance in dog at 5 mg/kg,iv by LC/MS/MS analysis; type: ADME, organism-based, Canis lupus familiaris; details: in vivo; method in brief: as §6
[18] = AUC in monkey at 5 mg/kg,iv by LC/MS/MS analysis; type: ADME, organism-based, Macaca mulatta; design: dose 5 mg/kg, route iv; details: rhesus monkey, in vivo; method in brief: as §4
[19] = Half life in monkey at 5 mg/kg,iv by LC/MS/MS analysis; type: ADME, organism-based, Macaca mulatta; details: rhesus monkey, in vivo; method in brief: as §5
[20] = Total clearance in monkey at 5 mg/kg,iv by LC/MS/MS analysis; type: ADME, organism-based, Macaca mulatta; details: rhesus monkey, in vivo; method in brief: as §6
Escherichia coli [21] = experiment: Antibacterial activity against Escherichia coli ATCC SR09613 assessed as inhibition of bacterial growth incubated for 16 to 20 hrs by CLSI based two-fold serial dilution method
Enterobacter cloacae [22] = experiment: Antibacterial activity against Enterobacter cloacae SR100108 assessed as inhibition of bacterial growth incubated for 16 to 20 hrs by CLSI based two-fold serial dilution method
Klebsiella pneumoniae [23] = experiment: Antibacterial activity against Klebsiella pneumoniae SR09603 assessed as inhibition of bacterial growth incubated for 16 to 20 hrs by CLSI based two-fold serial dilution method
Klebsiella pneumoniae [24] = experiment: Antibacterial activity against Klebsiella pneumoniae SR201325 assessed as inhibition of bacterial growth incubated for 16 to 20 hrs by CLSI based two-fold serial dilution method
Klebsiella pneumoniae [25] = experiment: Antibacterial activity against Klebsiella pneumoniae ATCC BAA1705 assessed as inhibition of bacterial growth incubated for 16 to 20 hrs by CLSI based two-fold serial dilution method
Klebsiella pneumoniae [26] = experiment: Antibacterial activity against Klebsiella pneumoniae ATCC SR201218 assessed as inhibition of bacterial growth incubated for 16 to 20 hrs by CLSI based two-fold serial dilution method
Enterobacter cloacae [27] = experiment: Antibacterial activity against Enterobacter cloacae SR36276 assessed as reduction in bacterial growth by measuring minimum […] concentration incubated for 16 to 20 hrs by CLSI based two-fold serial dilution method; details: time 16-20 hrs
Klebsiella pneumoniae [28] = experiment: Antibacterial activity against Klebsiella pneumoniae SR09635 assessed as reduction in bacterial growth by measuring minimum […] concentration incubated for 16 to 20 hrs by CLSI based two-fold serial dilution method; details: time 16-20 hrs
Klebsiella pneumoniae [29] = experiment: Antibacterial activity against Klebsiella pneumoniae SR200263 assessed as reduction in bacterial growth by measuring minimum […] concentration incubated for 16 to 20 hrs by CLSI based two-fold serial dilution method; details: time 16-20 hrs
Klebsiella pneumoniae [30] = experiment: Antibacterial activity against Klebsiella pneumoniae SR200487 assessed as reduction in bacterial growth by measuring minimum […] concentration incubated for 16 to 20 hrs by CLSI based two-fold serial dilution method; details: time 16-20 hrs

For `C[S@@+]([O-])[C@@H]1CC[C@@H]2CN1C(=O)N2O[C@H](F)C(=O)[O-].[Na+]`, the IC50 [1] was 28 nM, the clearance [2] was 27 mL/min/kg and the remaining at 0.5 h, 5 µM [3] was 85%. It also gave an IC50 [4] of 443 nM, an MPC (Escherichia coli [5]) of 0.125 µg/mL and an MPC (Klebsiella pneumoniae [6]) of 2 µg/mL. For the same compound, the MIC (Enterobacter cloacae [7]) was over 32 µg/mL, the MPC (Enterobacter cloacae [8]) was 4 µg/mL and the MPC (Klebsiella pneumoniae [9]) was 0.25 µg/mL. It also gave an AUC [10] of 4920 ng·h/mL, a half-life [11] of 24 min and a clearance [12] of 34.7 mL/min/kg. It also gave an AUC [13] of 620 ng·h/mL, a half-life [14] of 12 min and a clearance [15] of 27 mL/min/kg. The AUC [16] was 19400 ng·h/mL, the clearance [17] was 4.3 mL/min/kg and the AUC [18] was 13800 ng·h/mL. The half-life [19] was 30 min, the clearance [20] was 6.15 mL/min/kg and the MIC (Escherichia coli [21]) was 32 µg/mL. The MIC (Enterobacter cloacae [22]) was over 32 µg/mL, the MIC (Klebsiella pneumoniae [23]) was 32 µg/mL and the MIC (Klebsiella pneumoniae [24]) was over 32 µg/mL. It also gave an MIC (Klebsiella pneumoniae [25]) of 32 µg/mL, an MIC (Klebsiella pneumoniae [26]) of over 32 µg/mL and an MPC (Enterobacter cloacae [27]) of 2 µg/mL. It also gave an MPC (Klebsiella pneumoniae [28]) of 2 µg/mL, an MPC (Klebsiella pneumoniae [29]) of 0.125 µg/mL and an MPC (Klebsiella pneumoniae [30]) of 0.5 µg/mL.
